Consider 3 compounds from ChEMBL document CHEMBL3785068, “Synthesis and biological evaluation of novel 6,7-dihydro-5H-cyclopenta[d]pyrimidine and 5,6,7,8-tetrahydroquinazoline derivatives as sigma-1 (σ1) receptor antagonists for the treatment of pain” (Bioorg Med Chem Lett, 2016).

Experiment [1] concerns the target Sigma non-opioid intracellular receptor 1 (Cavia porcellus, UniProt Q60492). Kind of experiment: Displacement of [3H]-(+)-pentazocine from sigma1 receptor in guinea pig brain membrane after 180 mins by liquid scintillation counter. Format: cell membranes. (Loss of bound radioactivity is the signal in a displacement assay; it reports binding, not function.)
In experiment [2] the test system is Mus musculus. Kind of experiment: Antinociceptive activity in Kun Ming mouse assessed as inhibition of formalin-induced pain response during phase 2 measured as licking and biting time at 80 mg/kg, ip preincubated with compound for 15 mins followed by formalin injection measured after 15 to 45 mins. In kind it is functional. In short, it runs like this: (§1)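 Formalin injected intraplantar into the mouse hind paw. Licking/biting time scored in phase I (0–5 min) and phase II (15–45 min) after 80 mg/kg test dose. At least ten animals per group; mean ± SEM; two-way ANOVA with Newman-Keuls test against vehicle and formalin-alone groups.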

Experiment [3] concerns Mus musculus. Kind of experiment: Antinociceptive activity in Kun Ming mouse assessed as inhibition of formalin-induced pain response during phase 1 measured as licking and biting time at 80 mg/kg, ip preincubated with compound for 15 mins followed by formalin injection measured up to 5 mins. Format: functional. In short, it runs like this:
as §1

What is called Ki is the equilibrium dissociation constant of an inhibitor or competing ligand from its target. Low readings indicate tighter binding, high ones weaker binding.

Sigma non-opioid intracellular receptor 1, sequence (Q60492 whole entry): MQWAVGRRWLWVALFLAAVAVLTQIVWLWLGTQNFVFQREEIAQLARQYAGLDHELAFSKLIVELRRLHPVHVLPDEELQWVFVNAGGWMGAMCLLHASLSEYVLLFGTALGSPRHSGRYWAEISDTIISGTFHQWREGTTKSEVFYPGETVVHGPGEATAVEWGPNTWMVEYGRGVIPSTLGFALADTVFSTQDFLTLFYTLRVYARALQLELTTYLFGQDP

For `CC1CCN(CCCOc2nc(-c3ccc(Cl)cc3)nc3c2CCC3)CC1`, the Ki in experiment [1] amounted to 21.1 nM.

`CN(C)CCCOc1nc(-c2ccccc2)nc2c1CCCC2` returned a Ki in experiment [1] of 138 nM.

`Cc1cc(OCCN2CCOCC2)nn1-c1ccc2ccccc2c1`: the Time amounted to 55.4 s in experiment [2] and 16.8 s in experiment [3].
